Laboratory results as given in ChEMBL document CHEMBL1128484, “Cardioselective ammonium, phosphonium, and sulfonium analogues of alpha-tocopherol and ascorbic acid that inhibit in vitro and ex vivo lipid peroxidation and scavenge superoxide radicals” (J Med Chem, 1995).

Experiments:
Rattus norvegicus = species on record: Rattus norvegicus; assay: The IC50 value was measured for inhibition of lipid autoxidation in rat brain homogenate.; format: functional
Summary of the method: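 Rat brain homogenate left to autoxidize with test compound present. The read-out is formation of thiobarbituric acid-reactive substances (TBARS). IC50 is the concentration that inhibits TBARS formation by 50%. Values are single or duplicate determinations, or means ± SD.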

[1] = (§1) The reaction rate constant(K) by measuring competition with nitroblue tetrazolium of the superoxide radicals formed by xanthine oxidase/xanthine; format: ADME
Mus musculus [2] = species on record: Mus musculus; assay: The ex vivo ID50 value was measured for lipid inhibition of autoxidation in mouse heart homogenate; format: functional; conditions: read-out: ID50 (the source's name)
Summary of the method: (§2)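 Groups of five CD1 mice were dosed subcutaneously, and hearts were excised 1 h later. Frozen hearts were homogenized, diluted in potassium phosphate buffer and incubated at 37 °C for 2 h. The reaction was stopped on ice with HClO4 and centrifuged. The supernatant was heated with thiobarbituric acid at 100 °C for 15 min. TBARS were extracted into n-butanol and read by fluorescence (ex 515 nm, em 553 nm) against a malondialdehyde dimethylacetal standard. ID50 was taken from semilog plots of log dose versus percent of vehicle control, using at least four doses.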

Mus musculus [3] = species on record: Mus musculus; assay: The in vitro IC50 value was measured for inhibition of lipid autoxidation in mouse heart homogenate; format: functional
Summary of the method: (§3)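 Heart homogenate from untreated mice, diluted in potassium phosphate buffer. Test compound was added at several concentrations before 2 h incubation at 37 °C. The reaction was stopped on ice with HClO4, then heated with thiobarbituric acid at 100 °C for 15 min. TBARS were extracted into n-butanol and read by fluorescence (ex 515 nm, em 553 nm) against a malondialdehyde dimethylacetal standard. IC50 is 50% inhibition of TBARS formation.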

[4] = The reaction rate constant (K) by measuring competition with nitroblue tetrazolium of the superoxide radicals formed by xanthine oxidase/xanthine; format: ADME
Mus musculus [5] = assay: The ex vivo ID50 value was measured for inhibition of lipid autoxidation in mouse heart homogenate 1 hr after subcutaneous administration.; format: functional; conditions: sc, read-out: ID50 (the source's name); summary of the method: as §2
Mus musculus [6] = species on record: Mus musculus; assay: The ex vivo ID50 value was measured for inhibition of lipid autoxidation in mouse heart homogenate; format: functional; conditions: read-out: ID50 (the source's name); summary of the method: as §2
[7] = as §1; format: functional
Mus musculus [8] = species on record: Mus musculus; assay: The in vitro IC50 value was measured for lipid inhibition of autoxidation in mouse heart homogenate; format: functional; summary of the method: as §3

**Q.** Which IC50 (Rattus norvegicus; Rattus norvegicus, Brain) does the source give for `Cc1c(C)c2c(c(C)c1O)CC[C@](C)(CCN(C)C)O2` here?
**A.** Its IC50 is 1 µM.

**Q.** What does the source list for `Cc1c(C)c2c(c(C)c1O)CCC(C)(CC[P+](C)(C)C)O2.[Br-]` (centres undefined)?
**A.** IC50 (Rattus norvegicus; Rattus norvegicus, Brain): 2 µM; K [1]: 24000 M⁻¹ s⁻¹; ED50 (Mus musculus [2]): 8 µmol/kg; IC50 (Mus musculus [3]): 10 µM

**Q.** For `Cc1c(C)c2c(c(C)c1O)CC[C@](C)(CC(=O)[N-][N+](C)(C)C)O2`, which IC50 (Rattus norvegicus; Rattus norvegicus, Brain) is on record?
**A.** Its IC50 is 8 µM.

**Q.** For `Cc1c(C)c2c(c(C)c1O)CCC(C)(C(=O)O)O2` (centres undefined) [TROLOX], which IC50 (Rattus norvegicus) is on record?
**A.** Its IC50 is 14 µM.

**Q.** What about the K [4] of the same compound?
**A.** Its K is 20000 M⁻¹ s⁻¹.

**Q.** What does the source list for `C[N+](C)(C)CC(O)C1OC(=O)C(O)=C1[O-]` (centres undefined)?
**A.** IC50 (Rattus norvegicus; Rattus norvegicus, Brain): > 200 µM; K [4]: 600000 M⁻¹ s⁻¹

**Q.** For `Cc1c(C)c2c(c(C)c1O)CCC(C)(CC(=O)[N-][N+](C)(C)C)O2` (centres undefined), which IC50 (Rattus norvegicus; Rattus norvegicus, Brain) is on record?
**A.** Its IC50 is 6 µM.

**Q.** What about the K [1] of the same compound?
**A.** Its K is 28000 M⁻¹ s⁻¹.

**Q.** Which IC50 (Rattus norvegicus; Rattus norvegicus, Brain) does the source give for `Cc1c(C)c2c(c(C)c1O)CC[C@@](C)(CC[S+](C)C)O2` here?
**A.** Its IC50 is 2 µM.

**Q.** For `Cc1c(C)c2c(c(C)c1O)CCC(C)(CC[N+](C)(C)C)O2.Cc1ccc(S(=O)(=O)[O-])cc1` (centres undefined), which IC50 (Rattus norvegicus; Rattus norvegicus, Brain) is on record?
**A.** The IC50 was 2.6 µM.

**Q.** What about the K [4] of the same compound?
**A.** Its K is 24000 M⁻¹ s⁻¹.

**Q.** And the ED50 (Mus musculus [5])?
**A.** The ED50 was 11 µmol/kg.

**Q.** And the IC50 (Mus musculus [3])?
**A.** Its IC50 is 19 µM.

**Q.** Which IC50 (Rattus norvegicus; Rattus norvegicus, Brain) does the source give for `CCCCCCCCCCCCCCCCCCOC1=C(O)[C@@H](C(O)CO)OC1=O` (some centres undefined) here?
**A.** The IC50 was 6 µM.

**Q.** And the K [1]?
**A.** The K was 21000 M⁻¹ s⁻¹.

**Q.** Which IC50 (Rattus norvegicus; Rattus norvegicus, Brain) does the source give for `CC[P+](CC)(CC)CCC1(C)CCc2c(C)c(O)c(C)c(C)c2O1.[Br-]` (centres undefined) here?
**A.** Its IC50 is 2 µM.

**Q.** What about the K [1] of the same compound?
**A.** Its K is 22000 M⁻¹ s⁻¹.

**Q.** What about the ED50 (Mus musculus [2]) of the same compound?
**A.** Its ED50 is 7 µmol/kg.

**Q.** What about the IC50 (Mus musculus [3]) of the same compound?
**A.** The IC50 was 10 µM.

**Q.** For `Cc1c(C)c2c(c(C)c1O)CCC(C)(CC[S+](C)C)O2.Cc1ccc(S(=O)(=O)[O-])cc1` (centres undefined), which IC50 (Rattus norvegicus; Rattus norvegicus, Brain) is on record?
**A.** The IC50 was 2 µM.

**Q.** What about the K [1] of the same compound?
**A.** The K was 21000 M⁻¹ s⁻¹.

**Q.** What about the ED50 (Mus musculus [2]) of the same compound?
**A.** Its ED50 is 6 µmol/kg.

**Q.** What about the IC50 (Mus musculus [3]) of the same compound?
**A.** The IC50 was 7 µM.

**Q.** Which IC50 (Rattus norvegicus; Rattus norvegicus, Brain) does the source give for `Cc1c(C)c2c(c(C)c1O)CC[C@@](C)(CC(=O)O)O2` here?
**A.** The IC50 was 17 µM.

**Q.** With `Cc1c(C)c2c(c(C)c1O)CC[C@@](C)(CCC[C@H](C)CCC[C@H](C)CCCC(C)C)O2` [alpha-TOCHOPHEROL] as the compound, how does the IC50 (Rattus norvegicus; Rattus norvegicus, Brain) read?
**A.** Its IC50 is 14 µM.

**Q.** With `Cc1c(C)c2c(c(C)c1O)CC[C@@](C)(CC(=O)[N-][N+](C)(C)C)O2` as the compound, how does the IC50 (Rattus norvegicus; Rattus norvegicus, Brain) read?
**A.** Its IC50 is 9 µM.

**Q.** For `CCCCCCCCCCCCCCCCCCOC1=C([O-])C(C(O)C[N+](C)(C)C)OC1=O` (centres undefined), which IC50 (Rattus norvegicus; Rattus norvegicus, Brain) is on record?
**A.** Its IC50 is over 20 µM.

**Q.** Which IC50 (Rattus norvegicus; Rattus norvegicus, Brain) does the source give for `Cc1c(C)c2c(c(C)c1O)CC[C@@](C)(CCN(C)C)O2` here?
**A.** The IC50 was 1 µM.

**Q.** For `Cc1c(C)c2c(c(C)c1O)CC[C@](C)(CC(=O)O)O2`, which IC50 (Rattus norvegicus; Rattus norvegicus, Brain) is on record?
**A.** The IC50 was 14 µM.

**Q.** For `Cc1c(C)c2c(c(C)c1O)CCC(C)(C(=O)[N-][N+](C)(C)C)O2` (centres undefined), which IC50 (Rattus norvegicus; Rattus norvegicus, Brain) is on record?
**A.** Its IC50 is 14 µM.

**Q.** For `Cc1c(C)c2c(c(C)c1O)CC[C@](C)(CC[P+](C)(C)C)O2`, which IC50 (Rattus norvegicus; Rattus norvegicus, Brain) is on record?
**A.** The IC50 was 2 µM.

**Q.** What does the source list for `Cc1c(C)c2c(c(C)c1O)CCC(C)(CCN(C)C)O2` (centres undefined)?
**A.** K [4]: 27000 M⁻¹ s⁻¹; ED50 (Mus musculus [6]): > 150 µmol/kg; IC50 (Mus musculus [3]): 19 µM

**Q.** For `Cc1c(C)c2c(c(C)c1O)CC[C@](C)(CC[S+](C)C)O2`, which IC50 (Rattus norvegicus; Rattus norvegicus, Brain) is on record?
**A.** Its IC50 is 2 µM.

**Q.** For `Cc1c(C)c2c(c(C)c1O)CC[C@@](C)(CC[P+](C)(C)C)O2`, which IC50 (Rattus norvegicus; Rattus norvegicus, Brain) is on record?
**A.** The IC50 was 2 µM.

**Q.** For `Cc1c(C)c2c(c(C)c1O)CC[C@@](C)(CC[N+](C)(C)C)O2.Cc1ccc(S(=O)(=O)[O-])cc1`, which IC50 (Rattus norvegicus; Rattus norvegicus, Brain) is on record?
**A.** Its IC50 is 2.3 µM.

**Q.** What about the K [4] of the same compound?
**A.** The K was 21000 M⁻¹ s⁻¹.

**Q.** What does the source list for `Cc1c(C)c2c(c(C)c1O)CC[C@](C)(CC[N+](C)(C)C)O2.Cc1ccc(S(=O)(=O)[O-])cc1`?
**A.** IC50 (Rattus norvegicus; Rattus norvegicus, Brain): 2.2 µM; K [4]: 18000 M⁻¹ s⁻¹

**Q.** Which K [7] does the source give for `O=C1O[C@H]([C@@H](O)CO)C(O)=C1O` here?
**A.** Its K is 350000 M⁻¹ s⁻¹.

**Q.** With `CSCCC1(C)CCc2c(C)c(O)c(C)c(C)c2O1` (centres undefined) as the compound, how does the IC50 (Rattus norvegicus; Rattus norvegicus, Brain) read?
**A.** The IC50 was 3 µM.

**Q.** And the IC50 (Mus musculus [8])?
**A.** The IC50 was 18 µM.

**Q.** What about the ED50 (Mus musculus [2]) of the same compound?
**A.** Its ED50 is over 150 µmol/kg.

**Q.** And the K [4]?
**A.** The K was 800 M⁻¹ s⁻¹.
